Among the data in PubChem BioAssay AID504383 (The Scripps Research Institute Molecular Screening Center, 2011) are activation values, retold here.

Among all 2,500 compounds or so, about 1,200 (48%) were called active. The set was probably picked from earlier hits. Some of the results follow. Values without a mark were called inactive.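 Rule for the calls: active = mean activation above the low control average plus 3 SD, as set in the primary screen (cut at about 12% in these data); inactive = the rest.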

This test deals with Troponin I, cardiac muscle (Homo sapiens) + Troponin T, cardiac muscle (Homo sapiens) + Troponin C, slow skeletal and cardiac muscles (Homo sapiens) (UniProt P19429+P45379+P63316). Put plainly: cardiac RTF calcium sensitivity activators, confirmation, biochemical, IANBD-TnC fluorescence, triplicate (AID 504383).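 Note: 0% = DMSO at 0.472 mM calcium and 100% = DMSO at 2.9 mM calcium.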 Particulars: IANBD-labeled cardiac RTF, Ca2+ sensitivity fluorescence; at 7.2 µM; hits give high values; scaled from EC20 to saturating calcium; tested at EC20 calcium, 0.472 mM. In outline:
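Assay system: labelled regulated thin filament protein complex; schedule: 15 min compound incubation with filaments at 25 °C; benchmarks: low control EC20 calcium, high control EC100 calcium; reagent: Ca2+ 0.472 mM, EC20 level; doses: one dose, 7.2 µM nominal; evaluation: fluorescence gain scaled between EC20 and EC100 calcium controls; signal: filament fluorescence intensity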
With `CC(C(=O)c1ccc(Br)cc1)[n+]1cccc2ccccc21` (stereo unspecified), the activation was 64.2% (active).
Take `CCN(CC)c1ccc2cc(-c3nnc(-c4ccccc4)o3)c(=O)oc2c1`: the activation is 232% (active).
To `Cc1cc(C=O)c(C)n1-c1ccc(Oc2ccc([N+](=O)[O-])cn2)cc1` belongs 4.85%; to `Cc1cccc(CSc2ccc(-c3ccco3)nn2)c1`, -0.44%.
To `O=C(CS(=O)(=O)c1cn(Cc2ccc(F)cc2)c2ccccc12)N1CCOCC1` belongs 1.62%; to `COc1cc(NC(=O)CSc2ccccc2)c(C(=O)O)cc1OC`, 23.2% (active).
As to `COc1ccc(C2C(C(=O)c3cccs3)=C(O)C(=O)N2c2nncs2)cc1` (stereo unspecified), the activation is 20.1% (active).
To `COc1ccccc1NS(=O)(=O)c1cc(NC(=O)c2cc3ccccc3oc2=O)ccc1C` belongs 72.6% (active).
To `O=C(/C=C/c1ccccc1[N+](=O)[O-])Nc1cccnc1` belongs 5.57%; to `Cc1ccc(C)c(N2CCN(C(=O)c3cc4ccccn4n3)CC2)c1`, 21.1% (active).
To `Nc1c(C(=O)Nc2ccccc2F)sc2nc(Cc3ccccc3)cc(C(F)(F)F)c12` belongs 7.05%; to `COC(=O)c1cc(N2CCN(C)CC2)nc2ccccc12`, 9.59%.
`COc1ccc(OC)c(S(=O)(=O)N2CCC(C(=O)NCc3ccccn3)CC2)c1`: the activation was 7.51%.
To `Nc1c(C(=O)Nc2ccc(S(=O)(=O)N3CCCC3)cc2)sc2nc3ccc(OC(F)(F)F)cc3cc12` belongs 11.7% (active).
To `O=C(OCCN1CCCCC1)c1ccccc1Br` belongs 3.85%.
As for `CC(C)Cn1c(N)c(C(=O)COC(=O)c2cc(F)cc(F)c2)c(=O)n(C)c1=O`, the activation was 225% (active).
To `COc1ccccc1-[n+]1c(C)cc(/C=C2\Sc3ccccc3N2C)cc1C` belongs 12% (active).
For the molecule `Cc1cc(NS(C)(=O)=O)c(=O)n(Cc2cccc(F)c2)c1`, the activation is 0.31%.
`Cc1cc(C)n(CC(O)COc2ccccc2)n1` (stereo unspecified): the activation is 6.17%.
To `CC1(C)CC(CC(=O)Nc2nccs2)(c2ccccc2)CCO1` (stereo unspecified) belongs 604% (active).
To `CSCC(O)Cn1ncc2ccccc2c1=O` (stereo unspecified) belongs 5.97%.
To `Cc1ccc(CNC(=O)c2cccc3c2C(=O)c2ccc(N4CCCCC4)cc2S3(=O)=O)cc1` belongs 6.7%; to `CC/C(=N/Nc1cccc(C)c1)c1cnnc(SC)n1`, 12.7% (active).
Regarding `Fc1ccc(-c2nnc(-c3ccc(Cl)cc3Cl)o2)cc1`, the activation was 54% (active).
To `COc1ccccc1NC(=O)CC(=O)CSc1nnc(-c2ccc(C)cc2)n1-c1ccccc1` belongs 3.38%.
To `NS(=O)(=O)c1cccc(NC(=O)CCc2ccc(S(=O)(=O)N3CCOCC3)cc2)c1` belongs 84.4% (active).
With `Cc1cc(N2CCN(c3nc(-c4ccc([N+](=O)[O-])cc4)cs3)CC2)c2ccccc2n1`, the activation was 14.9% (active).
To `COC(=O)C1=C(CSc2nc3c(cc2C#N)CN(C)CC3)OC(N)=C(C#N)C1c1ccccc1F` (stereo unspecified) belongs 10.6%.
